One compound from article PMC5710144 (Genes & Development, 2017) can be followed below.

The test system of assay [1] is BRWD2/PHIP CRL4 interaction. The experiment in a line: MS of Flag-BRWD2/PHIP purifications after inhibitor treatment. The settings on record: MLN4924 1 µM, 5 h. The format is cell-based. The method in brief:
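Flag-BRWD2/PHIP was purified from MNase-digested chromatin of HEK293 TRex cells expressing Flag-BRWD2/PHIP, with parental HEK293 TRex cells as the control. MLN4924 (1 µM) was added 5 h before harvest where indicated. Immunoprecipitated complexes were prepared for MS and analysed by MS.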

In assay [2] the test system is CUL4A / DDB1 association with BRWD2/PHIP. It is filed as cell-based. The conditions noted are these: MLN4924 1 µM. The method in brief: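 In HEK293 TRex cells expressing Flag-BRWD2/PHIP, MLN4924 (1 µM) was added 5 h before harvest. Flag purifications were made from MNase-digested chromatin. Inputs and immunoprecipitates were probed by immunoblot with antibodies to CUL4A, DDB1 and Flag-M2.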

Turning to `NS(=O)(=O)OC[C@@H]1C[C@@H](n2ccc3c(N[C@H]4CCc5ccccc54)ncnc32)C[C@@H]1O` [MLN4924], in assay [1], the “BRWD2/PHIP association with CSN complex” value was “disrupts BRWD2/PHIP association”; the “BRWD2/PHIP association with Nedd8-binding protein UBXD7 (UBXN7)” value is given as “disrupts BRWD2/PHIP association”; the “interaction with chromatin remodelers and histone-binding proteins (CHD4, PHF6, FACT)” value is given as “not altered”. In assay [2] (5 h), the “BRWD2/PHIP association with CUL4A and DDB1” value is “still occurs”; the “CUL4A level / CUL4A interaction with BRWD2/PHIP” value was “slightly reduced”. In addition, the “Nedd8 attachment to CUL4” value in assay [2] (added 5 h prior to harvesting, HEK293) is reported as “blocks Nedd8 attachment to CUL4”.
